Sampled rows, rich in hits. Any-hit rate of the full collection: about 4.2%.
KCNQ1 block – human KCNQ1 channel inhibition | P51787 | CHO-K1 KCNQ1, FluxOR thallium flux fluorescence; active compounds read high | B-score at 10 µM | actives 1.3% (n = 310,000);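 active = compounds whose thallium flux B-score, printed positive for inhibition, exceeds three library SD while starting fluorescence stays within three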;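 note: channel opened by potassium depolarization with thallium stimulus after 20 min compound exposure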
Target sequence (P51787 whole entry, looked up): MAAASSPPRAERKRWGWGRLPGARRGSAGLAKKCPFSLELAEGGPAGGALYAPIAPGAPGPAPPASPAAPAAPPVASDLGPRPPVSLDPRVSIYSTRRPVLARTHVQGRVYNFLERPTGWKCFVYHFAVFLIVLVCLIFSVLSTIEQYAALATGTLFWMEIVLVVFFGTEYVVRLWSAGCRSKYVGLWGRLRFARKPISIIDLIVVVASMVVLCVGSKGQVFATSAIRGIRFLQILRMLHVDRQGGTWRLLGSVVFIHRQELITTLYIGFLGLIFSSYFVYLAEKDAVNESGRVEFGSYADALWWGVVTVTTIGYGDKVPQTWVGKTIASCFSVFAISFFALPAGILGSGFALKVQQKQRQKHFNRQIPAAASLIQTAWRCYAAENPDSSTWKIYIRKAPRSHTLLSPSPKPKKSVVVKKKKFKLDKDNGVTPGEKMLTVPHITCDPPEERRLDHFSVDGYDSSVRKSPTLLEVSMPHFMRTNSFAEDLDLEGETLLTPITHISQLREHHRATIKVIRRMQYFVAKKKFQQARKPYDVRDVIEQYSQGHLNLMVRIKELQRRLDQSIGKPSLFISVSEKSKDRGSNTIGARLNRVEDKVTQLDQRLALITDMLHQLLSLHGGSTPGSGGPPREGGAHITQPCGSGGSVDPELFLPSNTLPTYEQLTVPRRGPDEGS
hERG protect – shields human hERG channel from block by proarrhythmic agents | CHO-hERG, FluxOR thallium flux, dofetilide IC70 present | activation (rescue from dofetilide block), less the hit threshold, % at 10 µM | Q12809 | actives 0.51% (n = 310,000);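 active = activation above the mean of controls blocked by dofetilide plus 5 SD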;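 note: thallium influx through hERG after potassium depolarization seen as dye fluorescence rise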
KCNQ1 act – human KCNQ1 channel potentiation or activation | actives 0.35% (n = 310,000) | B-score at 10 µM | CHO-K1 KCNQ1, thallium flux FluxOR fluorescence; active compounds read high | AID 2648 | P51787;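 active = fluorescence ratio B-score, a plate-corrected score, at least three library SD, with initial intensity B-score within 5 SD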
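Assay system: stable KCNQ1 CHO-K1 line; medium: assay buffer, equal DMSO in all wells; timing: 90 min dye loading and 20 min compound exposure, both at room temperature; technique: kinetic FluxOR thallium fluorescence, 10-s 1-Hz baseline, 110-s post-stimulus read; read-out basis: B score of baseline-normalized fluorescence ratio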
Cl transport mod – KCC2 (human) Cl- transport modulation; KCC2 cells, thallium flux FluoZin-2 fluorescence; B-score of Tl+ flux slope (higher = more flux/activation; lower = inhibition) at 10 µM; actives 2.2% (n = 190,000);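 active = thallium flux slope and its plate-corrected score both differing from the plate sample mean at a set confidence after two filtering rounds, in either direction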;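 note: slope of fluorescence scaled to starting intensity during 10 to 20 s after thallium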
SUMO Mot1 rescue – blocks SUMOylation pathway, rescuing yeast Mot1-301 growth; S. cerevisiae Mot1-301 growth rescue, ATP luminescence, 38.5C; percent above DMSO median, 100 means doubled; growth rescue, % at 18.8 µM; actives 1% (n = 320,000);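 active = every valid replicate shows activation above 250% relative to neutral control wells; inactive = the rest, any valid replicate at or below 250%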;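 note: OY570 slx delta 5 strain wells were the positive control but not used for scaling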
AI-2 QS modul – modulates the Vibrio harveyi AI-2 quorum sensing system | activity change, % at 7.5 µM | Vibrio harveyi JMH597 AI-2 luminescence/OD600 ratio, 9 h; active compounds read low; strain lacks LuxN and CqsS sensors; 0 = neutral-control median | actives 0.4% (n = 300,000) | AID 2094; in the data active = activity change below about -75%, passing the limit was not always enough; inconclusive = no clear call, values can overlap the other calls;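 note: luminescence divided by OD600 gain over 9 h not by final OD600 alone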
Active calls of the source: *; i = inactive; ? = inconclusive; . = no result given; + = active, no number.

SMILES	KCNQ1 block	hERG protect	KCNQ1 act	Cl transport mod	SUMO Mot1 rescue	AI-2 QS modul
Nc1cc2c(cc1C(=O)c1ccc(Cl)cc1)OCCO2	i	-13	i	.	22	-16
COc1ccc(OC)c2c1C(=O)C(Cl)=C(Cl)C2=O	10*	-30	i	-2.5	50	22
O=C(NCCOc1ccccc1)c1cc(C(=O)NCCOc2ccccc2)cc([N+](=O)[O-])c1	i	-9	i	-1.3	-3	-97*
CCn1c(Cn2nnc(-c3ccccc3)n2)nnc1SCC(=O)Nc1cccc(C(C)=O)c1	i	-4	i	.	3	0
CN(CC(=O)NCCN1CCN(Cc2ccccc2)CC1)S(=O)(=O)c1cccc2nsnc12	i	-13	i	.	0	12
CC(C)[C@H](NC(=O)N1c2ccccc2NC(=O)[C@@H]1C(C)C)C(=O)N[C@@H](C(=O)O)c1ccccc1	i	-4	i	.	910*	10
CC1CCN(C(=O)N2c3ccccc3Sc3ccccc32)CC1	11*	-18	i	-0.38	-2	15
CCC(C)NC(=S)Nc1ccccc1 (stereo not drawn)	i	-5	i	-0.062	.	9
CCCN(C(=O)c1cccc(S(=O)(=O)N2CCN(C)CC2)c1)c1c(N)n(Cc2ccccc2)c(=O)[nH]c1=O	i	-14	i	.	107	10
CCOC(=O)c1c(C)[nH]c(=S)c(C#N)c1-c1ccc(Cl)cc1	i	-4	9*	11*	19	8
Cc1nc2c(C(=O)N3CCCC3)cnn2c(C)c1Cc1c(F)cccc1Cl	i	-11	i	-1.2	-24	26
CCC(C)n1c(SCC(=O)Nc2cc(C(C)(C)C)nn2-c2ccccc2)nc2ccccc2c1=O (stereo not drawn)	10*	-5	i	0.65	-17	35
O=S(=O)(Cc1noc(-c2ccccc2Cl)n1)c1ccccn1	i	-4	i	-0.93	-4	6
Cc1cc(C)cc(S(=O)(=O)c2cn(C)c3cc(N4CCN(C)CC4)c(F)cc3c2=O)c1	i	-5	i	.	-4	-3
COc1ccc(Br)cc1C(C[N+](=O)[O-])c1c(N)n(C)c(=O)n(C)c1=O (stereo not drawn)	i	0	i	0.46	330*	.
CCOC(=O)c1cnn(-c2nc(SC)nc3sc4c(c23)CCCC4)c1N	i	9.2*	12*	.	.	32
Cc1ccc(C(=O)NC(=S)N(C)C2CCCCC2)cc1	i	15*	17*	.	16	20
Cc1cc[n+](CC(=O)Nc2cc(C(F)(F)F)ccc2Cl)cc1	i	4.9*	i	.	5	4
CCCn1c(SCC(=O)Nc2ccc(S(=O)(=O)N(C)C)cc2)n[nH]c1=O	i	-5	i	-0.97	13	-15
Cc1ccc(OCC(=O)Nc2oc(-c3ccccc3)c(-c3ccccc3)c2C#N)cc1	6*	-4	i	-0.49	-18	19
Cc1cc(OCc2n[nH]c(=S)n2-c2ccccc2)ccc1Cl	i	-11	i	.	54	16
O=c1c(O)c(-c2cccs2)oc2ccccc12	i	33*	55*	i	-8	26
COc1cc(OC)c(OC)cc1/C=N/N(C)c1ccccc1	i	-6	i	-0.67	152	19
Cc1ccc(NN2C(=O)C=C(c3ccc(Cl)cc3)C2=O)cc1	i	-10	i	.	572*	43
Cc1ccc(C)c(NC(=O)COC(=O)CCC(=O)c2cccs2)c1	i	-5	i	0.11	2	-13
SMILES	KCNQ1 block	hERG protect	KCNQ1 act	Cl transport mod	SUMO Mot1 rescue	AI-2 QS modul
Cc1ccccc1CN(CC(=O)Nc1cccc([N+](=O)[O-])c1)S(=O)(=O)c1ccc(Cl)cc1	9*	-10	i	-0.65	-1	12
CC1CCC(C(C)C)C2=C1C(C#N)(C#N)C(C#N)(C#N)C(c1ccccc1)N2 (stereo not drawn)	7*	-18	i	1.2	-8	12
Cc1ccc(C)c(-c2cc(C(=O)Nc3sc(C)c(C)c3C(N)=O)c3ccccc3n2)c1	6*	-16	i	.	-5	31
Cn1nnnc1SCc1ccc([N+](=O)[O-])cc1	i	-1	i	0.77	6	-7
CN(C)CCCNS(=O)(=O)c1ccc(Cl)s1	i	-5	i	-0.19	-1	9
CCN(Cc1ccccc1)C(=O)c1cccc(S(=O)(=O)N2CCN(c3ccccc3)CC2)c1	i	-5	i	.	80	-3
c1csc(CCNc2ncnc3sc4c(c23)CCC4)c1	i	-18	i	-4.5*	-12	12
C[C@H](CO)N1C[C@H](C)[C@@H](CN(C)S(=O)(=O)c2ccccc2)Oc2c(NC(=O)NC3CCCCC3)cccc2C1=O	.	.	.	.	-3	.
Cc1ccc(OCC(=O)NNC(=O)C(=O)NC(C)(C)C)cc1	i	3	8*	13*	.	30
NC(=S)N1CCCc2ccccc21	i	-5	i	.	-12	8
CCOc1ccc(S(=O)(=O)N2CCCC(C(=O)NCCN3CCOCC3)C2)cc1Cl (stereo not drawn)	i	-7	9*	.	142	-15
CC1CC(C)(C)CC2(C1)NC(=S)N(c1ccccc1)N2 (stereo not drawn)	.	.	.	.	218	25
CC(NC(=O)c1ccccc1Cl)c1ccc(-n2ccnc2)cc1 (stereo not drawn)	i	-9	i	.	-13	20
NS(=O)(=O)c1ccc(CCNC(=O)CSc2nc3ccccc3c(=O)n2CC2CCCO2)cc1 (stereo not drawn)	i	-10	i	.	15	23
Cc1cccc(N2CCN(C(=S)NC3CCCCC3)CC2)c1C	i	-13	i	.	+	8
Oc1c(Br)cc(Br)cc1C=Nc1ccc2c(c1)OCO2	i	-4	14*	-0.51	388	25
COc1ccc(/C=C2/C(=O)OCc3cc(OC)c(OC)cc32)cc1	i	-5	i	-1	3	2
O=C(COC(=O)/C=C/c1cccc(F)c1)Nc1ccc(Cl)cn1	i	-3	i	0.71	9	17
COc1ccc(CCNC(=O)c2noc(C)c2[N+](=O)[O-])cc1OC	i	-10	i	.	-9	1
COc1ccc(Cl)cc1NC(=O)COC(C)=O	i	-14	i	0.4	-16	14
CCCCNC(=O)c1sc(=S)n2c1[nH]c(=O)c1ccccc12	i	-31	i	-1	9	14

Bioassay records deposited in PubChem BioAssay by several laboratories.
